Bioassay records as filed in PubChem.
HCV NS3 hel inh: inhibitors of HCV NS3 helicase, primary screen, biochemical, Cy5 molecular beacon fluorescence; Hepatitis C virus NS3 helicase; NS3 helicase DNA unwinding; inhibition, % at 10.9 µM; 290,000 compounds, 0.56% hits;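 active = inhibition above the mean of all tested compounds plus 3 SD, set per campaign, cut at about 35% in these data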;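 also: 0% = DMSO wells and 100% = thioflavine S control wells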
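Test system: hepatitis C virus NS3 helicase domain fragment enzyme. Also added: annealed dual-labelled DNA beacon duplex, ATP-started. Timing: 60 min unwinding reaction at 25 °C after ATP addition. Technique: Cy5 fluorescence. Measure: % inhibition of unwinding.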
EBNA-1 inh: EBNA-1 DNA-binding inhibitors, primary screen, biochemical, fluorescence polarization. inhibition, % at 14.8 µM. 300,000 compounds, 0.34% hits; in the data active = inhibition above about 28%
FGF22 binding: binders of human FGF22 protein, primary screen, FGF22 synaptogenesis inhibitor project, biophysical, thermal shift, single point. Fibroblast growth factor 22 (Homo sapiens), Q9HCT0. AID 651658, 2012. recombinant FGF22 thermal shift, SYPRO orange fluorescence; percent of sucrose octasulfate shift, DMSO zero. 340,000 compounds, 1.5% hits. activity (Tm shift, normalised), % at 9.99 µM;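 active = mean Tm shift, scaled 0 neutral to 100 positive control, at about 1.3% or above, every replicate too, limit read from the data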
Target sequence (Q9HCT0 whole entry, looked up): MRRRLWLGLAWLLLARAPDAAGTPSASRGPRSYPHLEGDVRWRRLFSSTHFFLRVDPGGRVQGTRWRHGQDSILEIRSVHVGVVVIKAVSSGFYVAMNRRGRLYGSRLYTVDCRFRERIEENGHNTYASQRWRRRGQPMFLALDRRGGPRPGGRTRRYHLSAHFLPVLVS
GRIN3A LBD mod: binders of NR3A ligand-binding domain, primary screen, biophysical, differential scanning fluorimetry, uHTS; AID 1259313, 2017; Tm shift relative to glycine control, % at 25 µM; 340,000 compounds, 2.5% hits; NR3A LBD differential scanning fluorimetry, Tm shift; 0% = protein alone, 100% = glycine-bound protein;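 active = melting temperature shift of at least 10% of the positive control shift, at one fixed dose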
ZTA DNA inh: ZTA (EBV) inhibition in EBNA-1 counter-screen; ZTA-DNA binding, fluorescence polarization; inhibition, % at 11 µM; 320,000 compounds, 0.15% hits; AID 2234; in the data active = inhibition above about 33%
Target sequence (P03206 whole entry, looked up): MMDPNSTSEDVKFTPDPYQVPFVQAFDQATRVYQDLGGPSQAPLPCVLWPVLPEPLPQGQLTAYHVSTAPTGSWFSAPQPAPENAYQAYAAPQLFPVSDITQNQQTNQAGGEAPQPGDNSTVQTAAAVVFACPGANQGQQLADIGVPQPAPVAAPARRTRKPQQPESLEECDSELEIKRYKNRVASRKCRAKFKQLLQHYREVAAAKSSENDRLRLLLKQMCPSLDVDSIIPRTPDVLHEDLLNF
FID counter: compounds displacing fluorescent DNA intercalator, primary screen, artefact control for HCV NS3 helicase inhibitor project, biochemical, FID fluorescence; AID 1845, 2009; inhibition, % at 7.9 µM; DNA fluorescent intercalator displacement; 290,000 compounds, 0.17% hits; in the data active = inhibition above about 37%;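 also: 0% = vehicle and 100% = reference compound; higher means more ethidium bromide displaced from hairpin DNA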
Numbers without * were called inactive; . = not tested or not shown. In the library only some 3.6% were active in any assay of this set; here they are far more common.

SMILES | HCV NS3 hel inh | EBNA-1 inh | FGF22 binding | GRIN3A LBD mod | ZTA DNA inh | FID counter
C[C@@H]1CCCCO[C@H](CN(C)C(=O)Nc2ccc(F)cc2)[C@H](C)CN([C@@H](C)CO)C(=O)c2cc(NC(=O)Nc3cccc4ccccc34)ccc2O1 | . | . | 0 | . | . | .
C[C@@H]1CN([C@@H](C)CO)C(=O)Cc2cc(NC(=O)Nc3cccc4ccccc34)ccc2O[C@H]1CN(C)Cc1ccc(C(=O)O)cc1 | . | . | 0 | . | . | .
CC(=O)c1ccc(NC(=O)COc2ccccc2C(=O)Nc2ccc(C)cn2)cc1 | -5 | 21 | 0 | 2 | 24 | -7
COc1ccc(NC(=O)c2ccc(C)cc2)cc1 | -10 | -1 | 0 | 42* | -20 | -6
CC(=O)N(C)C[C@H]1Oc2ncc(C#Cc3ccccc3)cc2C(=O)N([C@@H](C)CO)C[C@H]1C | . | . | 0 | . | . | .
CN(C)c1ccc(/C=N/NC(=O)c2ccc3nc[nH]c3c2)cc1 | -1 | 2 | 1 | 7 | 9 | -2
O=c1cc(-c2ccccc2)oc2ccc3ccccc3c12 | . | . | 0 | . | . | .
CCOC(=O)N1CCN(c2cc(NCCC(=O)O)c3c4c(onc24)-c2ccccc2C3=O)CC1 | 36* | 118* | . | 2 | 177* | -23
Cc1ccc2occ(-c3nn[nH]n3)c(=O)c2c1 | 7 | 13 | -1 | 4 | -4 | -1
O=C(Nc1ccccn1)c1ccc(Br)c(S(=O)(=O)N2CCCC2)c1 | 0 | 10 | 0 | -2 | 13 | -25
CCn1c(SCC(=O)N(C)C2CCS(=O)(=O)C2)nnc1-c1ccccc1 (stereo unspecified) | -2 | -5 | 43* | 1 | -8 | -4
C[C@H]1CN([C@@H](C)CO)C(=O)Cc2cc(NC(=O)Nc3ccccc3)ccc2O[C@H]1CN(C)S(=O)(=O)c1ccc(F)cc1 | . | . | 0 | . | . | .
C[C@@H]1CCCCO[C@@H](CN(C)S(C)(=O)=O)[C@H](C)CN([C@@H](C)CO)C(=O)c2cc(NC(=O)C3CCCCC3)ccc2O1 | . | . | 0 | . | . | .
Cc1nc(Nc2ccc(S(N)(=O)=O)cc2)sc1C(=O)Nc1ccccc1 | -15 | -15 | 0 | 33* | -3 | -2
CCNC(=O)C[C@@H]1CC[C@@H]2[C@H](COc3ccc(NC(=O)Nc4ccc(Cl)cc4)cc3C(=O)N2C)O1 | . | . | 0 | . | . | .
C[C@@H]1CN([C@H](C)CO)C(=O)c2cc(-c3ccccc3)cnc2O[C@@H]1CN(C)C(=O)Cc1ccccn1 | . | . | 0 | . | . | .
CN1C[C@@H]2[C@H](c3ccccc31)[C@H](CO)N2C(=O)C1CCCCC1 | . | . | 0 | . | . | .
COc1ccc(CCNC(=O)/C(C#N)=C/c2ccc(OCC(=O)NCC3CCCO3)cc2)cc1OC (stereo unspecified) | -10 | -21 | 0 | 14* | -7 | -31
Cc1sc2nc3n(c(=O)c2c1C)CCCS3 | -3 | -2 | . | 18* | -13 | -2
COc1ccc2c3c([nH]c2c1)[C@H](CO)N(C(=O)C1CCOCC1)CC31CCN(Cc2nccs2)CC1 | . | . | 0 | . | . | .
CCN(c1ccccc1)S(=O)(=O)c1ccc(OC)c(NC(=O)c2ccco2)c1 | . | . | 43* | . | . | .
CC(C)=CCc1c(O)ccc(C2COc3c(CC=C(C)C)c(O)cc(O)c3C2=O)c1O (stereo unspecified) | . | 5 | 0 | 11* | -12 | .
NS(=O)(=O)c1ccc(CCNC(=O)c2cc(-c3ccco3)nc3ccccc23)cc1 | . | . | 6.2* | 1 | 21 | .
CCCn1c(SCC(=O)NC(=O)NC(C)(C)C)n[nH]c1=O | 16 | -3 | 43* | -4 | 3 | -9
COc1cc(/C=N/N2CCOCC2)ccc1OCc1ccc(Cl)cc1 | 1 | -2 | 0 | 22* | 0 | -7
SMILES | HCV NS3 hel inh | EBNA-1 inh | FGF22 binding | GRIN3A LBD mod | ZTA DNA inh | FID counter
CCOc1cccc(OCCOCCNC(C)(C)C)c1 | -8 | 3 | 0 | 16* | 2 | 4
C[C@@H]1CN([C@H](C)CO)C(=O)c2cc(NC(=O)CCC(F)(F)F)ccc2O[C@H]1CN(C)S(=O)(=O)c1cn(C)cn1 | . | . | 0 | . | . | .
COc1ccc(CC(=O)Nc2c3c(nn2C(C)(C)C)CS(=O)(=O)C3)cc1 | -3 | -1 | 0 | 14* | 6 | -6
Cc1ccc(NS(=O)(=O)c2ccc(N3CCN(c4ccc(O)cc4)CC3)c([N+](=O)[O-])c2)c(C)c1 | 6 | -4 | 0 | 17* | -10 | 20
C[C@H](CO)N1C[C@H](C)[C@@H](CN(C)C(=O)Nc2ccc(F)cc2)Oc2c(NC(=O)C3CCCCC3)cccc2C1=O | . | . | 0 | . | . | .
O=C(Nc1ccc(-c2csc(Nc3ccc(Cl)cc3)n2)cc1)c1cc([N+](=O)[O-])cc(C(F)(F)F)c1 | . | 11 | 0 | 20* | -6 | .
